# Most compounds without a hit are left out; they make up all but 3.7% or so of the library.
# KCNQ1 pot – human KCNQ1 channel potentiation or activation; CHO-K1 KCNQ1, thallium flux FluxOR fluorescence; active compounds read high; B-score at 10 µM; 310,000 tested, 0.35% active;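 active = fluorescence ratio B-score, a plate-corrected score, at least three library SD, with initial intensity B-score within 5 SD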
#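 Assay system: stable KCNQ1 CHO-K1 line; medium: assay buffer, equal DMSO in all wells; timing: 90 min dye loading and 20 min compound exposure, both at room temperature; technique: kinetic FluxOR thallium fluorescence, 10-s 1-Hz baseline, 110-s post-stimulus read; read-out basis: B score of baseline-normalized fluorescence ratio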
# Kir21 inh – inhibitors of mouse Kir2.1 inward-rectifier potassium channel; P35561; 310,000 tested, 0.85% active; HEK293-Kir2.1, FluxOR thallium flux fluorescence; active compounds read low; B-score at 10 µM;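 active = fluorescence ratio B-score at or below minus 3 SD of library scores, with starting-brightness B-score within 2 SD, cut at about -4.2 in these data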;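 note: channel flux triggered by added potassium and thallium sulfate stimulus; B-score of peak minus minimum fluorescence over baseline after thallium stimulus; more negative B-score means stronger Kir2.1 block with less thallium influx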
# KCNK3 inh – human KCNK3 channel inhibition, primary screen. 340,000 tested, 0.84% active. AID 602410. CHO-KCNK3 thallium flux, FluxOR fluorescence; active compounds read low. O14649. B-score at 10 µM;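 active = B-score under library mean minus 4 SD, starting fluorescence ratio at most library mean plus 5 SD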;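 note: more negative B-score means stronger inhibition of thallium flux through KCNK3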
# KCNQ1 block – blocks the human KCNQ1 potassium channel | P51787 | CHO-K1 KCNQ1, FluxOR thallium flux fluorescence; active compounds read high | B-score at 10 µM | 310,000 tested, 1.3% active | AID 2642;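 active = compounds whose thallium flux B-score, printed positive for inhibition, exceeds three library SD while starting fluorescence stays within three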;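 note: channel opened by potassium depolarization with thallium stimulus after 20 min compound exposure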
# hERG protect – shields human hERG channel from block by proarrhythmic agents; Q12809; CHO-hERG, FluxOR thallium flux, dofetilide IC70 present; activation (rescue from dofetilide block), less the hit threshold, % at 10 µM; 310,000 tested, 0.51% active; AID 1511;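 active = activation above the mean of controls blocked by dofetilide plus 5 SD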;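 note: thallium influx through hERG after potassium depolarization seen as dye fluorescence rise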
# KCNK9 inh – human KCNK9 channel inhibition; Q9NPC2; HEK293 KCNK9, FluxOR thallium flux fluorescence; active compounds read low; B-score at 10 µM; 310,000 tested, 1.2% active;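 active = ratio B-score over 3 SD below the library mean, with starting fluorescence within 5 SD of its mean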;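 note: negative B-score means less thallium flux so channel inhibition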
# Target sequence (Q9NPC2 whole entry, looked up): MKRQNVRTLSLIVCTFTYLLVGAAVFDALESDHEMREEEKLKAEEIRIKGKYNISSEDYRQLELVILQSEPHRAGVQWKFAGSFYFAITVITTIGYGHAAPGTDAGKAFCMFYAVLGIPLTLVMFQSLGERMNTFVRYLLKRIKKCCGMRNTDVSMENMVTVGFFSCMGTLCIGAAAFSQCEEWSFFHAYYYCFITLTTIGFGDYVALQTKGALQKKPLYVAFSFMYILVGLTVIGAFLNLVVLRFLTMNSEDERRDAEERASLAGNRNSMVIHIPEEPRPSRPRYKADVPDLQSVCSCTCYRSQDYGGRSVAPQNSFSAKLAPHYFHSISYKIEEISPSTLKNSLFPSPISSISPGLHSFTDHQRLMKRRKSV
# Numbers stand for hits; - = inactive; . = no result shown.
SMILES,KCNQ1 pot,Kir21 inh,KCNK3 inh,KCNQ1 block,hERG protect,KCNK9 inh
O=C(N/N=C/c1ccc(O)c(O)c1)NC12CC3CC(CC(C3)C1)C2,-,-,-,-,-,-
O=C(CN(CC1CCCO1)C(=O)CNS(=O)(=O)c1ccccc1)NCc1ccco1 (stereo unspecified),-,-,-,-,7.2,-
CC(C)(C)OC(=O)N1CCC[C@H]1C(=O)Nc1ccc(S(=O)(=O)C(F)F)cc1,-,-,-,-,-,-
Cc1ccc(NC(=O)c2c([N+](=O)[O-])c(C(C)(C)C)nn2C)cc1,-,-,-,-,23.5,-
CCc1nc(C)cn1S(=O)(=O)c1cc(F)ccc1OC,-,-,-,-,-,-
O=C1Cc2cc(O)ccc2O1,.,.,-,.,.,.
CCN(Cc1ccccc1)Cc1nc(CCc2ccccc2)no1,-,-,-,-,-,-
COc1cc(NC(=O)Cn2cnc(S(=O)(=O)N3CCC(C)CC3)c2)cc(OC)c1OC,-,-,-9,-,-,-
Cc1ccc(C(=O)N/C(=C\c2ccc(-c3ccc(Cl)cc3)o2)C(=O)NCCCN(C)C)cc1,-,-5.31,-,-,-,-
O=C(Nc1ccc(Cl)cc1)N(C1=NCCC1)c1ccc(OC(F)F)cc1,-,-,-,6,-,-
Cc1cccc(NS(=O)(=O)c2ccc(C)c(C(=O)NCC(c3cccs3)N(C)C)c2)c1 (stereo unspecified),.,.,-,.,.,.
Cc1cc(C)n(-c2nc3ccccc3nc2Nc2ccc3c(c2)OCO3)n1,-,-,-,-,-,-7.3
CCN(Cc1ccccc1)c1ccc(/C=N/N=C(N)N)cc1,-,-14,-,-,-,-
C/C(=C\C(=O)C(F)(F)F)Nc1ccc(C(F)(F)F)cc1,-,-,-,-,-,-
Nc1nccc(SCc2ccccc2)n1,.,.,-,.,.,.
O=C(O)CNS(=O)(=O)c1ccc(Br)s1,-,-,-,-,-,-
Cc1ccc(OCC(=O)NC(=S)Nc2ccc(Br)cn2)cc1,9,-,-,-,12,-
O=C(NCc1ccc2c(c1)OCO2)C1CC(=O)N(C2CCCCCC2)C1 (stereo unspecified),-,-,-,-,5.4,-
CCCCN(CCCC)c1nc(OC)nc(-n2nnc(C(C)=O)c2C)n1,-,-,-,-,-,-6.6
CCOC(=O)C1=C(C)OC(N)=C(C#N)C1c1ccccc1 (stereo unspecified),-,-,-,-,-,-
COc1cc2c(cc1NC(=O)CSc1nnc(COc3ccc(Cl)cc3)n1C)oc1ccccc12,11,-,-,-,-,-
N#CC1=C(N)NC(SCC(=O)Nc2ccc(Br)cc2)=C(C#N)C12CCCCC2,-,-,-,9,-,-
Cc1cc(C)nc(SSc2nc(C)cc(C)n2)n1,-,-,-,-,5.6,-
Cc1cccc(C(=O)NC(=S)NNC(=O)COc2c(C)cccc2C)c1,13,-,-,-,17,-
COCCCNC(=S)NNC(=S)Nc1cccc(Cl)c1,-,-,-,6,-,-
SMILES,KCNQ1 pot,Kir21 inh,KCNK3 inh,KCNQ1 block,hERG protect,KCNK9 inh
N=C1S/C(=C\c2ccco2)C(=O)N1c1nccs1,9,-,-,-,-,-
CN(C)S(=O)(=O)c1cccc(NC(=O)c2ccc(-n3cncn3)c([N+](=O)[O-])c2)c1,-,-,-,-,-,-
Cc1ccc(C)n1-n1cnc2sc3c(c2c1=O)CCC3,-,-,-,-,-,-
COn1c(=O)c(-c2ccccc2)[n+]([O-])c2ccccc21,-,-,-,-,-,-
c1ccc(-c2nnc3ccc(N4CCCC4)nn23)cc1,-,-,-,-,-,-
COc1ccccc1-c1cn[nH]c1-c1ccc(OCc2ccc(F)cc2)cc1O,-,-,-,6,-,-
CSCc1ccc(C(=O)NC(C)c2ccc(-n3ccnc3)cc2)cc1 (stereo unspecified),-,-,-,-,-,-
O=C(Nc1cc(Oc2ccccc2)cc([N+](=O)[O-])c1)C12CC3CC(C1)CC(n1cnc(Cl)n1)(C3)C2,-,-,-,12,-,-
Cc1cccc(C)c1NC(=S)NC(=O)c1ccc(Br)o1,27,-,-,-,25.3,-
CCSc1nc(=S)cc(C)[nH]1,24,-,-,-,25,-
